dFosB act = activators of delta FosB homodimer, primary screen, biochemical, fluorescence polarization, TAMRA-CDK5 oligo, single point; AID 493131, 2011; 340,000 tested, 0.99% active; activation, % at 25 µM; purified delta FosB; percent of positive-control signal above neutral wells; Protein FosB (Mus musculus), P13346;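 active means mean activation above about 17%, with every replicate also reaching it, limit read from the data, passing the limit was not always enough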
Target sequence (P13346 whole entry, looked up): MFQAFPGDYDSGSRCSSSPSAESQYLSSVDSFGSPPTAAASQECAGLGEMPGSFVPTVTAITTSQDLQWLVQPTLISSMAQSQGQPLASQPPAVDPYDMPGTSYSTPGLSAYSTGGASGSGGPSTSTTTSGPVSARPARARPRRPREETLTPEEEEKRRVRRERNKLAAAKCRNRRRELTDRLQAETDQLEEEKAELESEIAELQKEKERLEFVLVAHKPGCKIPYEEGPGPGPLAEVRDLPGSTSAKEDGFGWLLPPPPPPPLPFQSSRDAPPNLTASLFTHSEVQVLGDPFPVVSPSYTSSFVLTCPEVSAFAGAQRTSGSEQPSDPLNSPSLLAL
CDK5 inh = inhibitors of human CDK5/p35 kinase, primary screen, biochemical, single concentration; Recombinant CDK5/p35, ADP-Glo luminescence, 60 min; inhibition, % at 10 µM; 330,000 tested, 0.01% active; AID 488839, 2010; Cyclin-dependent kinase 5 (Homo sapiens) + Cyclin-dependent kinase 5 activator 1 (Homo …;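 active means highest replicate inhibition of at least 50% and at least 75% of replicates reaching 50%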
CAL PDZ FP-1 = untagged CAL PDZ binding inhibitors, primary screen, biochemical, fluorescence polarization, HTS; Golgi-associated PDZ and coiled-coil motif-containing protein (Homo sapiens), Q9HD26; purified CAL PDZ, TMR-peptide fluorescence polarization, 1 h; inhibition, % at 24.9 µM; 300,000 tested, 0.92% active; AID 602252, 2012;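 active means mean inhibition of at least 30% with at least half of replicates also reaching 30%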
C2C12 statin = suppressors of statin myotoxicity in C2C12 myotubes, primary screen, cell-based, single point, plate reader | 330,000 tested, 0.78% active | rescue of ATP level, % at 7.49 µM | C2C12 myotubes + simvastatin, ATP luminescence, 48 h; scaled: DMSO 0, geranylgeraniol control 100 | AID 602340, 2012;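 active means mean ATP rescue above about 67%, or every replicate alone reaching that limit, limit read from the data, passing the limit was not always enough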;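 further: myotubes were challenged with 10 µM simvastatin during compound exposure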
CAL PDZ FP-2 = CAL PDZ peptide-binding inhibitors, primary screen, biochemical, fluorescence polarization, Cer-tagged CAL PDZ, HTS | purified CAL PDZ, TMR-peptide fluorescence polarization, 1 h | inhibition, % at 20 µM | 330,000 tested, 0.02% active;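 active means highest replicate inhibition of at least 40%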
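Read-out basis: mP drop reported as inhibition | Assay system: Tagged CAL PDZ protein CerCALP, purified | Benchmarks: Unlabelled peptide for full inhibition, DMSO wells as neutral | Schedule: 1 h incubation at room temperature before polarization reading | Buffer or medium: Sodium phosphate/NaCl buffer pH 7.4 with TCEP, IgG, Thesit | Doses: Single point, 20 µM | Measured by: Fluorescence polarization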
S100A4 inh HTS = inhibitors of S100A4-myosin IIA peptide binding, primary screen, biochemical, fluorescence polarization, TAMRA-MyoIIA peptide. 360,000 tested, 0.14% active. AID 652163, 2013. inhibition, % at 10.7 µM. Protein S100-A4 (Homo sapiens), P26447;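 active means mean inhibition of at least 70% across replicates, with every replicate also reaching that level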
Target sequence (P26447 whole entry, looked up): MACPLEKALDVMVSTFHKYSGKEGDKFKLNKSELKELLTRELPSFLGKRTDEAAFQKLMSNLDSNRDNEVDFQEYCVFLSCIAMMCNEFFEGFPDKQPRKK
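Material: S100A4 monomer (human). Medium: Calcium-containing HEPES buffer, pH 7.2. Probe or stimulus: labelled myosin peptide probe, 5 nM. Compound dosing: one concentration per compound. Timing: polarization read 5 min after assay mix addition, stable 5–60 min. Benchmarks: DMSO as neutral control, TFP as positive control.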
Large screens that a line does not name were inactive. A selection: hits, their analogues and other compounds. The true share with any hit is near 2%.

O=C(CSc1nnc2c(n1)[nH]c1ccc(F)cc12)OCc1ccccc1	dFosB act inconclusive, C2C12 statin 85.2 (no result: S100A4 inh HTS)
CC1CCN(S(=O)(=O)c2ccc3ccccc3c2)CC1	C2C12 statin 153 (no result: S100A4 inh HTS)
COCc1cc(N2CCN(C(=O)OC(C)(C)C)C[C@@H]2C)ccc1N1CCS(=O)(=O)CC1	none (no result: dFosB act, CDK5 inh, CAL PDZ FP-1, C2C12 statin, CAL PDZ FP-2)
O=C(Cn1c2ccc(F)cc2c2nc3n(c(=O)c21)CCS3)NC1CCCC1	none
COCCNCC(=O)NC12CC3CC(CC(C3)C1)C2	C2C12 statin 117 (no result: CAL PDZ FP-2, S100A4 inh HTS)
Cc1sc2nc(COC(=O)c3cccc(OC(F)F)c3)[nH]c(=O)c2c1C	CAL PDZ FP-1 56 (no result: C2C12 statin)
O=C(COc1ccccc1)Nc1ccccc1C(=O)NC1CC1	none
Cc1ccc2nc(N3C(=O)C(O)=C(C(=O)c4cc5ccccc5o4)C3c3cccs3)sc2c1 (stereo unspecified)	none (no result: S100A4 inh HTS)
Cc1nn(Cc2ccccc2)c(Cl)c1C(=O)NCc1ccco1	CAL PDZ FP-1 59
Fc1ccc(CSc2ncnc3nc[nH]c23)cc1	C2C12 statin 158 (no result: CAL PDZ FP-1)
CC(C)NC(=O)Nc1ccc2c(c1)CC(=O)N([C@H](C)CO)C[C@@H](C)[C@H](CN(C)Cc1ccc3c(c1)OCO3)O2	none (no result: dFosB act, CDK5 inh, CAL PDZ FP-1, CAL PDZ FP-2)
COc1ccc(CN2CC(C(=O)NCCCN3CCOCC3)CC2=O)cc1 (stereo unspecified)	C2C12 statin 98 (no result: S100A4 inh HTS)
CCC(=O)N1CCc2cc(S(=O)(=O)CCC(=O)N3CCc4ccccc4C3)ccc21	C2C12 statin 76 (no result: S100A4 inh HTS)
COC(=O)/C=C/COc1ccccc1[N+](=O)[O-]	CAL PDZ FP-1 35 (no result: C2C12 statin)
CN(Cc1c(C(=O)N/N=C/c2ccc(O)cc2)nnn1-c1nonc1N)C1CCCCC1	dFosB act 29
COc1cc2c(cc1O)CC[n+]1cc3c(OC)c(OC)ccc3cc1-2	none
CCOC(=O)Cc1csc(NS(=O)(=O)c2ccc(Br)cc2)n1	none
COc1ccc(CNC(=O)Cn2nc(-c3ccc4c(c3)OCCO4)ccc2=O)cc1	none (no result: S100A4 inh HTS)
CCC(=O)N1CCc2cc(S(=O)(=O)NCCCN3CCN(Cc4ccccc4)CC3)ccc21	C2C12 statin 156 (no result: CAL PDZ FP-1, S100A4 inh HTS)
Cn1c(N)c(C(=O)COC(=O)c2cccc(S(=O)(=O)N3CCCCC3)c2)c(=O)n(C)c1=O	none (no result: C2C12 statin, S100A4 inh HTS)
O=C(/C(=C\c1ccccc1)c1nc2ccccc2[nH]1)c1ccc(Cl)cc1	none (no result: C2C12 statin, S100A4 inh HTS)
CCOc1cccc(C=NNc2ccc(S(=O)(=O)Nc3ccccc3C(=O)O)cc2[N+](=O)[O-])c1O	C2C12 statin 109
Cc1ccc(-n2nnnc2CNC(=O)C2CC(=O)N(c3ccc(F)cc3)C2)cc1C (stereo unspecified)	none
COc1ccc(NC(=O)COC(=O)c2ccc(S(=O)(=O)N(C)c3ccccc3OC)cc2)cc1OC	none (no result: C2C12 statin)
COc1cc2c(cc1OC)C(c1cc(OC)c(OC)c(OC)c1)NCC2 (stereo unspecified)	C2C12 statin 113
Nc1nc2nn(-c3ccccc3)nc2c(=O)[nH]1	none
C=CCOc1ccc2ccccc2c1/C=N/O	none (no result: C2C12 statin, S100A4 inh HTS)
COc1cc(C)c(-c2cc(C(=O)O)c(C)o2)cc1C(C)C	C2C12 statin 95 (no result: S100A4 inh HTS)
CC(C)[C@H](NC(=O)C1CCN(S(=O)(=O)c2ccccc2)CC1)C(=O)NCc1ccco1	none
CCOc1ccc(Cl)cc1CNCCCSc1ncccn1	CAL PDZ FP-1 70
Cc1ccc(C(=O)N/C(=C\c2sccc2C)C(=O)NCc2ccco2)cc1	none (no result: S100A4 inh HTS)
CC(=O)NCC(=O)NC(C(=O)Nc1ccc2c(c1)OCCO2)c1ccccc1 (stereo unspecified)	none (no result: C2C12 statin)
